# Screening results from PubChem BioAssay.
# Hits are enriched below; roughly 1.9% of the tested compounds scored in any of these assays.
# DNA FID counter: displaces DNA intercalator in HCV helicase counter-screen; DNA fluorescent intercalator displacement, fluorescence; inhibition, % at 7.9 µM; actives 0.17% (n = 290,000); AID 1845; in the data active = inhibition above about 37%;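 also: 0% = vehicle and 100% = reference compound; higher means more ethidium bromide displaced from hairpin DNA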
# PP5 inh: PP5 (human) phosphatase inhibition. P53041. purified PP5c, OMFP substrate fluorescence. actives 0.18% (n = 320,000). inhibition, % at 6.7 µM;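 active = inhibition above the campaign's mean inhibition across all tested compounds plus 3 SD, cut at about 9.5% in these data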;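 also: 0% = DMSO only and 100% = 100 µM cantharidin control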
# PP1 inh: counter-screen for PP5 inhibitors: inhibitors of human PP1-alpha; P62136; inhibition, % at 6.7 µM; actives 0.9% (n = 320,000); purified PP1alpha, OMFP fluorescence;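 active = inhibition above the mean inhibition of all tested compounds plus 3 SD, computed separately for each screening campaign, cut at about 15% in these data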
# Target sequence (P62136 whole entry, looked up): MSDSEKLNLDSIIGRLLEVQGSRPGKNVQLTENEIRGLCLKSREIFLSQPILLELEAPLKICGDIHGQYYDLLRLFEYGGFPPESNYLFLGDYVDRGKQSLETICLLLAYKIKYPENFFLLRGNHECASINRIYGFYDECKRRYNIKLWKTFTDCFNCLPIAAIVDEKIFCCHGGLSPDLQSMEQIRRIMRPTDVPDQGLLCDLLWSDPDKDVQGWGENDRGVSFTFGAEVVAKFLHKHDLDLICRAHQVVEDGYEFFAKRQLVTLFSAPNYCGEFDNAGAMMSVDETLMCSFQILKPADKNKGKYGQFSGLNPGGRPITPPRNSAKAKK
# HIF act: HIF pathway transcriptional activation | U2OS HRE-luciferase reporter, luminescence; normalized: DMSO 0%, desferrioxamine 100% | activation, % at 7.5 µM (by protocol) | actives 0.32% (n = 300,000) | AID 1910;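 active = mean activation of at least 10% of the iron chelator positive control signal, with at least half of replicates also reaching 10%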
# NS3 helicase inh: inhibitors of Hepatitis C virus NS3 helicase. inhibition, % at 10.9 µM. NS3 helicase DNA unwinding, Cy5 molecular beacon fluorescence. AID 1800. actives 0.56% (n = 290,000);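 active = inhibition above the mean of all tested compounds plus 3 SD, set per campaign, cut at about 35% in these data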;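 also: 0% = DMSO wells and 100% = thioflavine S control wells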
#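 Compound dosing – single dose, 10.9 µM nominal final, DMSO 0.8% final · System – NS3 helicase fragment of HCV · Buffer or medium – MOPS pH 6.5, MgCl2, DTT, Tween20, BSA · Signal – Cy5 beacon fluorescence read at start and 1 h · Also added – annealed dual-labelled DNA beacon duplex, ATP-started · Schedule – 1 h at 25 °C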
# PP1 inh confirm: confirmation of human PP1 phosphatase inhibitors. actives 52% (n = 1,900). purified PP1alpha, OMFP substrate fluorescence. inhibition, % at 6.7 µM. shares compounds with PP1 inh. AID 2358;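 active = mean PP1 inhibition above a set limit taken from the earlier primary screen, cut at about 15% in these data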
# PP5 counter: inhibits human PP5 phosphatase in PP1 counter-screen; shares compounds with PP1 inh; actives 4% (n = 1,900); inhibition, % at 6.7 µM; purified PP5c, OMFP fluorescence;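 active = mean PP5 inhibition over triplicate wells above about 9.5% taken from the earlier PP1 screen, limit read from the data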
# Starred values were filed as active, the others as inactive; / = no result shown.
SMILES,DNA FID counter,PP5 inh,PP1 inh,HIF act,NS3 helicase inh,PP1 inh confirm,PP5 counter
CCOc1ccccc1NC(=O)COC(=O)c1cc(C(=O)OC)cc([N+](=O)[O-])c1,0,-1,-3,/,-6,/,/
O=C(c1ccc(O)c(Cl)c1)N1CCN(S(=O)(=O)c2ccccc2)CC1,-8,-1,-1,0,2,/,/
O=C(Nc1nccs1)c1cc2c(s1)-c1ccccc1OC2,0,-1,23*,4,2,26*,-4
COC(=O)CCC(=O)OC1(C)C(=O)C2=CN(Cc3ccccc3)C(c3ccc(OC)cc3)=CC2=C(Br)C1=O (stereo not given),/,10*,21*,0,/,9,28*
O=c1c2ccccc2nc2n1CCC2,8,8,52*,0,4,48*,1
O=C1CCCN1c1ccc(C(=O)N(Cc2nnc(-c3ccc(Cl)cc3)o2)C2CC2)cc1,/,2,18*,0,/,-3,-5
O=C(N/N=C/c1ccc2c(c1)OCO2)c1ccc2c(c1)OCCO2,-9,1,-1,2,8,/,/
O=C(Cc1cccs1)NC(c1ccccc1)c1ccccc1,-8,2,-2,0,-5,/,/
Cn1nc(-c2ccccc2)c(C(=O)NC(C(=O)O)c2ccccc2)c1Cl (stereo not given),-6,0,-2,0,-4,/,/
N#Cc1cccc(CN2CCC(=O)N([C@H](CO)Cc3ccccc3)CC2)c1,-23,1,0,-1,13,/,/
COc1ccc(N2CSC3=C(C#N)C(c4cc(OC)ccc4OC)CC(=O)N3C2)c(OC)c1 (stereo not given),-29,4,0,0,28,/,/
CCCCCCCCCCCC1=C(O)C(=O)C=C(O)C1=O,/,2,46*,0,/,35*,-7
CCCCCCC[C@H](N)[C@H](O)C(=O)N(C)[C@@H](CCS(C)=O)C(=O)N[C@@H](Cc1ccc(O)cc1)C(=O)N[C@@H](Cc1ccc(O)cc1)C(=O)O (stereo not given in full),/,88*,95*,1,/,95*,86*
COc1cccc(-c2nnc(NC(=O)c3ccc(Cl)s3)o2)c1,-11,-1,22*,0,16,25*,-5
O=C(Cc1ccccc1)Nc1ccc(N2CCCC2)cc1,-1,4,25*,0,-28,-11,-1
CCOc1cccc2cc(-c3nnc(NCc4ccco4)s3)c(=O)oc12,2,2,14,0,15,/,/
Cc1nn(Cc2ccc(Cl)cc2Cl)c(C)c1NC(=O)c1ccc(COc2cc(Cl)ccc2Cl)o1,-4,3,12,1,-4,/,/
CC(/C=C1\SC(=S)N(CCC(=O)Nc2cccc(C(=O)O)c2)C1=O)=C\c1ccccc1,12,0,23*,0,-23,16*,3
O=C(COC(=O)c1ccc(CO)cc1)Nc1ccc2ccccc2c1,/,1,7,/,/,/,/
COc1ccc(-c2c[n+]3c4n2CCCCC4=C(c2ccc(Br)cc2)C3)cc1,-13,2,33*,0,-83,-11,-1
CC(C)=NNC(=O)c1c(O)c2ccccc2[nH]c1=O,-3,-2,21*,1,-8,9,-2
C[C@H](NC(=O)c1ccc(Br)cc1)C(=O)NCc1ccc(S(N)(=O)=O)cc1,-2,0,-5,0,0,/,/
O=C1CSC(=S)N1/N=C/c1c(F)cccc1F,-10,1,0,-1,8,/,/
Cc1cc(C(=O)COC(=O)CC2Sc3ccccc3NC2=O)c(C)n1-c1ccccc1 (stereo not given),-20,3,23*,0,13,9,-2
Cc1ccc(NC(=O)C2C3CCC(O3)C2C(=O)O)cc1C (stereo not given),-1,83*,81*,-24,9,22*,43*
SMILES,DNA FID counter,PP5 inh,PP1 inh,HIF act,NS3 helicase inh,PP1 inh confirm,PP5 counter
Cn1c(=O)oc2cc(S(=O)(=O)CCC(=O)Nc3ccccc3)ccc21,-4,1,-4,2,-1,/,/
CN(c1ccccc1)S(=O)(=O)c1ccc(C(=O)Nc2nnc(-c3ccco3)o2)cc1,-44,6,22*,0,7,20*,2
NC(=O)[C@H]1CC2(CC(c3cccc(NC(=O)CC(c4ccccc4)c4ccccc4)c3)=NO2)CN1C(=O)CC(c1ccccc1)c1ccccc1 (stereo not given in full),/,5,22*,0,/,29*,12*
C#CCOCCOCCOCCNc1nc(N2CCN(C(=O)[C@H](CCC(=O)O)n3cc(C(N)CO)nn3)CC2)nc(N2CCN(C(=O)[C@H](Cc3cc4ccccc4[nH]3)n3cc(C(N)[C@H](C)CC)nn3)CC2)n1 (stereo not given in full),18,1,-1,-1,-68,/,/
O=C(O)c1nc(-c2ccccc2)n(-c2ccccc2)n1,-5,-1,7,0,-3,/,/
COc1ccc(C(=O)CSc2ccccc2C(=O)O)cc1,-12,-1,-1,1,20,/,/
O=C(NCCN1CCCCCC1)C1CCCN1S(=O)(=O)c1cccc2nsnc12 (stereo not given),0,-5,-3,0,-32,/,/
Cc1nn(C)cc1CNC(=O)C1C2CCC(C2)C1C(=O)O (stereo not given),0,6,-1,0,-1,/,/
Cc1c(-c2ccc(Cl)cc2)oc(=O)c2c(N)n(-c3ccccc3)nc12,-5,1,23*,0,-1,28*,-3
O=C(NCc1cccs1)c1cc(-c2cccs2)on1,-5,3,10,4,3,/,/
Cc1cc(/C=N/n2cnnc2)c(C)n1-c1ccc(OCc2ccc(Cl)cc2)cc1,-13,4,28*,-1,-6,26*,0
CC(=O)c1cccc(NC(=O)CCc2nnc3ccc(N4CCOCC4)nn23)c1,-19,0,3,0,7,/,/
Clc1ccc(C2=C3CCCCn4c(-c5ccccc5)c[n+](c43)C2)cc1,-12,0,18*,-1,-80,-12,-1
CCOC(=O)c1cc(-c2ccccc2)sc1NC(=O)CN1C(=O)NC(CC)(c2ccccc2)C1=O (stereo not given),-5,2,18*,-1,11,10,-5
COc1ccc2[nH]c(=O)c(CN(CC3CCCO3)S(=O)(=O)c3ccccc3F)cc2c1 (stereo not given),-33,1,2,-4,-3,/,/
COc1cccc(/C=C/C(=O)OCC(=O)c2ccc3c(c2)NC(=O)CO3)c1,/,1,33*,/,/,28*,-3
COc1ccc(OC)c(-n2c(=S)[nH]c3c(sc(=S)n3-c3ccccc3)c2=O)c1,-22,-4,-4,0,9,/,/
Cn1c(C(=O)Nc2ccc3c(c2)OCCO3)cc2sccc21,-8,2,2,1,-7,/,/
CCc1ccc(/C=N\n2cnnc2)cc1,-14,0,1,-1,1,/,/
